From PubChem BioAssay
Inconclusive results are not listed.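 How the source made its calls, unless noted: active means growth inhibition above 25% in both replicates, a cutoff set 3 SD above the mean; inconclusive means above 25% in only one replicate; inactive means the rest.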

Columns and labels:
[1] = S. cerevisiae growth inhibition in permissive medium (OD615), pilot counter-assay for S. cerevisiae lifespan shortening project, permissive growth control (AID 705); conditions: OD615, 24 h, at 10 µM, active compounds read high
In short: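 System: Engineered DeaD yeast | Buffer or medium: SC raffinose/galactose permissive medium | Doses: 10 µM single dose, 0.25% DMSO | Times: 24 h exposure, 30 °C | Measured by: OD615 turbidity read | Read-out: Yeast growth inhibition indicated by reduced 24 h OD615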

[2] = S. cerevisiae growth inhibition in restrictive medium, OD615, pilot screen, restrictive growth control, yeast lifespan reduction project (AID 706;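 active means growth inhibition above a set limit, 3 SD over mean compound inhibition, in both replicates, cut at about 43% in these data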;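 further: modified DeaD lifespan yeast strain shifted to restrictive glucose medium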); conditions: OD615, 48 h, at 10 µM, active compounds read high
In short: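 Assay system: engineered S. cerevisiae DeaD strain; Buffer or medium: CSMM-D glucose medium; Dosing: 10 µM compound, 0.25% DMSO; Times: cell pre-growth 4 h, compound exposure 48 h, 30 °C; Detection: absorbance (optical density) measured at 615 nm.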

[3] = doxorubicin toxicity protection in MRP-1 cells – H69AR cells, CellTiter-Glo, duplicate, MRP-1 activator project, pilot screen (AID 807;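 active means viability increase at or above a cutoff of the median across tested compounds plus 3 SD, cut at about 8.5% in these data, passing the limit was not always enough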;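 further: compound pretreatment 18-22 h then 72 h combined with doxorubicin; 0% = doxorubicin alone and 100% = vehicle without doxorubicin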); conditions: H69AR viability with doxorubicin, CellTiter-Glo luminescence; at 10 µM; active compounds read high
[4] = viability of HCT116 without oncogenic beta-catenin – human colon tumor cells, pilot screen (AID 823;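 active means cell viability at or below a set limit in both duplicate runs, the limit being the all-compound median minus 4 SD, cut at about 23% in these data, passing the limit was not always enough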;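 further: 0% = wells killed by 20 µM Hyamine and 100% = untreated DMSO cell wells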); conditions: HCT116 beta-catenin knockout viability, CellTiter-Glo, 60 h; at 10 µM; active compounds read low
[5] = viability of PTEN-null HCT116 cells – cell-based, HCT116 clonal line, CellTiter-Glo, pilot screen (AID 824;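 active means viability at or below 27.92% in each of two runs, the all-compound median minus 4 SD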;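 further: 0% = 20 µM Hyamine control and 100% = vehicle cell control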); conditions: HCT116 PTEN-deleted viability, 60 h, at 10 µM, active compounds read low
[6] = RAM pathway blockade in budding yeast – dse1pr::URA3 reporter, 5-FOA selection, pilot screen (AID 869;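 active means inhibition over a set limit, the all-compound mean plus 3 SD, in both replicate runs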;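 further: 0% = DMSO wells with no growth and 100% = 10 µM 1-NA-PP1 with full growth; RAM network block rescues cells from 5-FOA so hits raise OD615 growth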); conditions: S. cerevisiae dse1pr::URA3 5-FOA growth, OD615, 2 d; at 10 µM; active compounds read high; strain carries analog-sensitive mutant Cbk1 kinase
[7] = RAM signaling pathway blockade in yeast – S. cerevisiae, Pdr1DBD-CYC8 efflux-inhibited sensitized strain, primary screen (AID 1298;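 active means RAM network inhibition above 8.4% in each of two replicates, 3 SD over the compound average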;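 further: 0% = DMSO untreated cells without growth and 100% = 10 µM 1-NA-PP1 full growth; higher means more yeast growth rescued from 5-FOA killing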); conditions: S. cerevisiae cbk1-as DSE1-URA3 strain, 5-FOA growth OD615, 2 d; at 50 µM; active compounds read high

CCn1cc(C(=O)NCCCN2CCC(C)CC2)c2cc(OC)c(OC)cc2c1=O
inactive: growth inhibition [1] -7.74% | growth inhibition [2] 6.7% | viability increase [3] -3.47% | viability [4] 99.3% | viability [5] 92% | inhibition [6] 1.77% | RAM network inhibition [7] 1.99%

COc1ccc(C(C(=O)NC2CCCC2)N2CCc3ccccc32)cc1 (stereo not given)
inactive: growth inhibition [1] -12.6% | growth inhibition [2] -11.4% | viability increase [3] -3.02% | viability [4] 92.8% | viability [5] 87.9% | inhibition [6] 1.26% | RAM network inhibition [7] 1.52%

COc1cccc(CNC(=O)C2CCN(S(=O)(=O)c3cccc4cccnc34)CC2)c1
inactive: growth inhibition [1] -10.5% | growth inhibition [2] -2.92% | viability increase [3] -1.45% | viability [4] 100% | viability [5] 97.5% | inhibition [6] 2.88% | RAM network inhibition [7] 3.03%

CC(C)C12CN3CC(C(C)C)(CN(C1)C31C(=O)Nc3ccccc31)C2=O (stereo not given)
inactive: growth inhibition [1] -16.5% | growth inhibition [2] -17.8% | viability increase [3] -0.6% | viability [4] 90.3% | viability [5] 101% | inhibition [6] 1.05% | RAM network inhibition [7] 3.39%

CCOC(=O)c1cc2c(=O)n3cccc(C)c3nc2n(CCCOC)c1=NC(=O)c1cccnc1
inactive: growth inhibition [1] -11.3% | growth inhibition [2] -9.9% | viability increase [3] -4.94% | viability [4] 92.5% | viability [5] 92.2% | inhibition [6] 0.515% | RAM network inhibition [7] 6.01%

COc1cc(Nc2cc(C)nc3nc(C)nn23)cc(OC)c1OC
inactive: growth inhibition [1] 2.3% | growth inhibition [2] 6.15% | viability increase [3] -1.11% | viability [4] 95.7% | viability [5] 104% | inhibition [6] 0.525% | RAM network inhibition [7] 4.23%

COc1ccc(C2C(C(=O)N3CC(C)CC(C)C3)c3ccccc3C(=O)N2C)cc1 (stereo not given)
inactive: growth inhibition [1] -10.8% | growth inhibition [2] -4.94% | viability increase [3] -1.09% | viability [4] 96.7% | viability [5] 93% | inhibition [6] 0.305% | RAM network inhibition [7] 0.47%

CCCc1cc(C(=O)N2CCN(C(c3ccccc3)c3ccccc3)CC2)no1
inactive: growth inhibition [1] -10.9% | growth inhibition [2] -6.91% | viability increase [3] 4.46% | viability [4] 98.7% | viability [5] 90.9% | inhibition [6] 0.485% | RAM network inhibition [7] 5.99%

CCN(CC)CCNC(=O)c1cc2c(=O)n(C)c3ccccc3c2n1C
inactive: growth inhibition [1] -4.52% | growth inhibition [2] -6.67% | viability increase [3] -4.8% | viability [4] 49.8% | viability [5] 51.4% | inhibition [6] 1.88% | RAM network inhibition [7] 0.31%

CCC(NC(=O)c1ccccc1NC(=O)c1ccco1)C(=O)NC1CCCCC1 (stereo not given)
inactive: growth inhibition [1] -4.2% | growth inhibition [2] 7.98% | viability increase [3] -2.29% | viability [4] 89.1% | viability [5] 98.3% | inhibition [6] 1.35% | RAM network inhibition [7] 2.08%

CC1=C(C(=O)OC(C)C)C(c2ccc(Br)s2)NC(=O)N1C (stereo not given)
inactive: growth inhibition [1] -17% | growth inhibition [2] -22.3% | viability increase [3] 0.85% | viability [4] 70.6% | viability [5] 77% | inhibition [6] 0.54% | RAM network inhibition [7] 2.29%

Cc1ccc(C(=O)Nc2nc3ccccc3n2CCN2CCCC2)cc1
inactive: growth inhibition [1] -11.4% | growth inhibition [2] -2% | viability increase [3] -5.99% | viability [4] 37.4% | viability [5] 51.5% | inhibition [6] 0.665% | RAM network inhibition [7] 7.05%

CCCCCc1nnc(NC(=O)OCCC)s1
inactive: growth inhibition [1] -1% | growth inhibition [2] 14.7% | viability increase [3] -3.57% | viability [4] 97.8% | viability [5] 91.2% | inhibition [6] 0.63% | RAM network inhibition [7] -0.93%

O=C(CNS(=O)(=O)c1ccc(C(=O)N2CCCCC2)cc1)N1CCCCC1
inactive: growth inhibition [1] -11.9% | growth inhibition [2] -18.1% | viability increase [3] 0.86% | viability [4] 93.3% | viability [5] 90.8% | inhibition [6] -0.19% | RAM network inhibition [7] 3.77%

Cn1c(C(=O)N2CCN(C(=O)c3ccco3)CC2)cc2c(=O)n(C)c3ccccc3c21
inactive: growth inhibition [1] -3.88% | growth inhibition [2] 5.88% | viability increase [3] -4.21% | viability [4] 92.9% | viability [5] 87% | inhibition [6] 0.83% | RAM network inhibition [7] 2.87%
